assay: Inhibition of yeast alpha-glucosidase using p-nitrophenyl a-D-glucopyranoside as substrate by spectrophotometry; set-up: species or system Saccharomyces cerevisiae
In short: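 Yeast enzyme at 1 U/mL with 0.01 M p-nitrophenyl α-D-glucopyranoside substrate, in 0.067 M KH₂PO₄–Na₂HPO₄ buffer, pH 6.8. Reaction run at 37 °C for 10 min and inhibition read spectrophotometrically. Method adapted with slight modification from a published procedure.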

Question: For `Oc1cc(O)cc(/C=C/c2ccc(O)c(O)c2)c1` [PICEATANNOL], which IC50 is on record?
Answer: 34.3 µM

Question: Which IC50 does the source give for `Oc1cc(O)cc(/C=C/c2cc(O)c3c(c2)[C@H](c2cc(O)cc(O)c2)[C@@H](c2ccc(O)c(O)c2)O3)c1` (racemic) here?
Answer: 1.13 µM

Question: With `CC(=O)Oc1cc([C@H]2Oc3ccc(/C=C/c4cc(O)cc(O)c4)cc3O[C@@H]2c2cc(O)cc(O)c2)ccc1O` (racemic) as the compound, how does the IC50 read?
Answer: 69.3 µM

Question: Which IC50 does the source give for `COc1cc([C@H]2Oc3c(O)cc(/C=C/c4cc(O)cc(O)c4)cc3[C@@H]2c2cc(O)cc(O)c2)ccc1O` (relative stereo) here?
Answer: 3.04 µM

Question: Which IC50 does the source give for `Oc1cc(O)c2c(c1)[C@H]1[C@H](c3ccc(O)c(O)c3)c3c(O)cc(O)cc3[C@H]1[C@@H]2c1ccc(O)c(O)c1` [CARAROSINOL D] here?
Answer: 79.1 µM

Question: Which IC50 does the source give for `Oc1cc(O)cc(/C=C/c2ccc3c(c2)O[C@H](c2cc(O)cc(O)c2)[C@@H](c2ccc(O)c(O)c2)O3)c1` [MAACKIN] here?
Answer: 23.2 µM

Question: Which IC50 does the source give for `CC(=O)Oc1cc([C@@H]2c3c(O)cc(O)cc3[C@H]3[C@H](c4ccc(O)c(OC(C)=O)c4)c4c(O)cc(O)cc4[C@@H]23)ccc1O` here?
Answer: 131 µM

Question: With `COc1cc([C@@H]2c3c(O)cc(O)cc3[C@H]3[C@H](c4ccc(O)c(O)c4)c4c(O)cc(O)cc4[C@@H]23)ccc1O` (racemic) as the compound, how does the IC50 read?
Answer: 109 µM

Question: For `COc1cc(/C=C2/c3cc(O)cc(O)c3[C@H](c3ccc(O)c(OC)c3)[C@H]2c2cc(O)cc(O)c2)ccc1O` [GNETULIN], which IC50 is on record?
Answer: 70.2 µM

Question: Which IC50 does the source give for `OC[C@H]1NC[C@H](O)[C@@H](O)[C@@H]1O` [DUVOGLUSTAT] here?
Answer: 20.6 µM

From ChEMBL document CHEMBL1817615, “Dimerization of piceatannol by Momordica charantia peroxidase and α-glucosidase inhibitory activity of the biotransformation products” (Bioorg Med Chem, 2011)
